Reference: ChEMBL document CHEMBL4689842, “EUbOPEN Chemogenomics Library wave 1” (2021)

Key:
Type in all cases: toxicity, cell-based
[1] = test system: U2OS; experiment: Incucyte cell viability with U2OS; conditions: human, 10 µM, compound concentration 10 uM; note: filed as whole numbers so only -1 and 0 and 1 occur
[2] = test system: U2OS; experiment: Multiplex assay against U2OS; conditions: human
In short: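 Phenotypes for tubulin, mitochondrial mass and membrane permeability are expressed as per cents of healthy-nucleus cells. Cells were stained live at seeding with Hoechst33342, BioTracker Green Microtubule Cytoskeleton Dye, MitoTracker Red and Annexin V Alexa Fluor 680, then imaged after compound addition on a CQ1 microscope at 37°C and 5% CO2. Machine-learning gating in CellPathfinder separated Hoechst high-intensity objects from normal cells, divided normal cells by nuclear state (healthy, pyknosed, fragmented) and divided pyknosed cells into mitotic or apoptotic.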

[3] = test system: Fibroblast; experiment: Incucyte cell viability with human fibroblast; conditions: 10 µM, compound concentration 10 uM; note: filed as whole numbers so only -1 and 0 and 1 occur
[4] = test system: HEK-293T; experiment: Incucyte cell viability with HEK293T; conditions: human, 10 µM, compound concentration 10 uM; note: filed as whole numbers so only -1 and 0 and 1 occur
[5] = 0 h, replicate number 1, timepoint 0 hours
[6] = 6 h, replicate number 1, timepoint 6 hours
[7] = 12 h, replicate number 1, timepoint 12 hours
[8] = 18 h, replicate number 1, timepoint 18 hours
[9] = 24 h, replicate number 1, timepoint 24 hours
[10] = 12 h, 1 µM, compound concentration 1 uM, replicate 1
[11] = 12 h, 1 µM, compound concentration 1 uM, replicate 2
[12] = 12 h, 10 µM, compound concentration 10 uM, replicate 1
[13] = 12 h, 10 µM, compound concentration 10 uM, replicate 2
[14] = 24 h, 1 µM, compound concentration 1 uM, replicate 1
[15] = 24 h, 1 µM, compound concentration 1 uM, replicate 2
[16] = 24 h, 10 µM, compound concentration 10 uM, replicate 1
[17] = 24 h, 10 µM, compound concentration 10 uM, replicate 2
[18] = 48 h, 1 µM, compound concentration 1 uM, replicate 1
[19] = 48 h, 1 µM, compound concentration 1 uM, replicate 2
[20] = 48 h, 10 µM, compound concentration 10 uM, replicate 1
[21] = 48 h, 10 µM, compound concentration 10 uM, replicate 2
[22] = 12 h, replicate number 2, timepoint 12 hours
[23] = 18 h, replicate number 2, timepoint 18 hours
[24] = 24 h, replicate number 2, timepoint 24 hours

CC(/C=C1\SC(=S)N(CCCC(=O)Nc2ccc(C(=O)O)c(O)c2)C1=O)=C\c1ccccc1
Growth Rate [1, 5]: 0
Growth Rate [1, 6]: 0
Growth Rate [1, 7]: 1
Growth Rate [1, 8]: 1
Growth Rate [1, 9]: 1
Population Apoptotic (%) [2, 10]: 53%
Population Fragmented Nuclei (%) [2, 10]: 8%
Population Healthy Nuclei (%) [2, 10]: 77%
Population Hoechst High Intensity Objects (%) [2, 10]: 3%
Population Membrane Permeable-Phenotype (%) [2, 10]: 7%
Population Mitochondria Different-Phenotype (%) [2, 10]: 5%
Population Mitotic Cells (%) [2, 10]: 46%
Population Normal (%) [2, 10]: 96%
Population Pyknosed Nuclei (%) [2, 10]: 13%
Population Tubulin-Different-Phenotype (%) [2, 10]: 13%
Total Cell Count [2, 10]: 154
Population Apoptotic (%) [2, 11]: 33%
Population Fragmented Nuclei (%) [2, 11]: 10%
Population Healthy Nuclei (%) [2, 11]: 81%
Population Hoechst High Intensity Objects (%) [2, 11]: 6%
Population Mitochondria Different-Phenotype (%) [2, 11]: 7%
Population Mitotic Cells (%) [2, 11]: 66%
Population Normal (%) [2, 11]: 93%
Population Pyknosed Nuclei (%) [2, 11]: 7%
Population Tubulin-Different-Phenotype (%) [2, 11]: 7%
Total Cell Count [2, 11]: 65
Population Apoptotic (%) [2, 12]: 42%
Population Fragmented Nuclei (%) [2, 12]: 7%
Population Healthy Nuclei (%) [2, 12]: 86%
Population Hoechst High Intensity Objects (%) [2, 12]: 9%
Population Membrane Permeable-Phenotype (%) [2, 12]: 9%
Population Mitochondria Different-Phenotype (%) [2, 12]: 5%
Population Mitotic Cells (%) [2, 12]: 57%
Population Normal (%) [2, 12]: 90%
Population Pyknosed Nuclei (%) [2, 12]: 5%
Population Tubulin-Different-Phenotype (%) [2, 12]: 8%
Total Cell Count [2, 12]: 117
Population Apoptotic (%) [2, 13]: 44%
Population Fragmented Nuclei (%) [2, 13]: 17%
Population Healthy Nuclei (%) [2, 13]: 72%
Population Hoechst High Intensity Objects (%) [2, 13]: 7%
Population Membrane Permeable-Phenotype (%) [2, 13]: 6%
Population Mitochondria Different-Phenotype (%) [2, 13]: 6%
Population Mitotic Cells (%) [2, 13]: 55%
Population Normal (%) [2, 13]: 92%
Population Pyknosed Nuclei (%) [2, 13]: 10%
Population Tubulin-Different-Phenotype (%) [2, 13]: 9%
Total Cell Count [2, 13]: 88
Population Apoptotic (%) [2, 14]: 53%
Population Fragmented Nuclei (%) [2, 14]: 6%
Population Healthy Nuclei (%) [2, 14]: 83%
Population Hoechst High Intensity Objects (%) [2, 14]: 4%
Population Membrane Permeable-Phenotype (%) [2, 14]: 5%
Population Mitochondria Different-Phenotype (%) [2, 14]: 9%
Population Mitotic Cells (%) [2, 14]: 46%
Population Normal (%) [2, 14]: 95%
Population Pyknosed Nuclei (%) [2, 14]: 10%
Population Tubulin-Different-Phenotype (%) [2, 14]: 5%
Total Cell Count [2, 14]: 151
Population Apoptotic (%) [2, 15]: 54%
Population Fragmented Nuclei (%) [2, 15]: 12%
Population Healthy Nuclei (%) [2, 15]: 76%
Population Hoechst High Intensity Objects (%) [2, 15]: 6%
Population Membrane Permeable-Phenotype (%) [2, 15]: 4%
Population Mitochondria Different-Phenotype (%) [2, 15]: 10%
Population Mitotic Cells (%) [2, 15]: 45%
Population Normal (%) [2, 15]: 93%
Population Tubulin-Different-Phenotype (%) [2, 15]: 12%
Total Cell Count [2, 15]: 64
Population Apoptotic (%) [2, 16]: 36%
Population Fragmented Nuclei (%) [2, 16]: 11%
Population Healthy Nuclei (%) [2, 16]: 81%
Population Hoechst High Intensity Objects (%) [2, 16]: 5%
Population Membrane Permeable-Phenotype (%) [2, 16]: 5%
Population Mitochondria Different-Phenotype (%) [2, 16]: 8%
Population Mitotic Cells (%) [2, 16]: 63%
Population Normal (%) [2, 16]: 94%
Population Pyknosed Nuclei (%) [2, 16]: 6%
Population Tubulin-Different-Phenotype (%) [2, 16]: 6%
Total Cell Count [2, 16]: 151
Population Apoptotic (%) [2, 17]: 44%
Population Fragmented Nuclei (%) [2, 17]: 9%
Population Healthy Nuclei (%) [2, 17]: 83%
Population Hoechst High Intensity Objects (%) [2, 17]: 4%
Population Mitochondria Different-Phenotype (%) [2, 17]: 14%
Population Mitotic Cells (%) [2, 17]: 55%
Population Normal (%) [2, 17]: 95%
Population Pyknosed Nuclei (%) [2, 17]: 7%
Population Tubulin-Different-Phenotype (%) [2, 17]: 14%
Total Cell Count [2, 17]: 115
Population Apoptotic (%) [2, 18]: 61%
Population Fragmented Nuclei (%) [2, 18]: 2%
Population Healthy Nuclei (%) [2, 18]: 92%
Population Hoechst High Intensity Objects (%) [2, 18]: 1%
Population Membrane Permeable-Phenotype (%) [2, 18]: 1%
Population Mitochondria Different-Phenotype (%) [2, 18]: 9%
Population Mitotic Cells (%) [2, 18]: 38%
Population Normal (%) [2, 18]: 98%
Population Pyknosed Nuclei (%) [2, 18]: 5%
Population Tubulin-Different-Phenotype (%) [2, 18]: 10%
Total Cell Count [2, 18]: 142
Population Apoptotic (%) [2, 19]: 50%
Population Fragmented Nuclei (%) [2, 19]: 7%
Population Healthy Nuclei (%) [2, 19]: 84%
Population Hoechst High Intensity Objects (%) [2, 19]: 4%
Population Membrane Permeable-Phenotype (%) [2, 19]: 10%
Population Mitochondria Different-Phenotype (%) [2, 19]: 14%
Population Mitotic Cells (%) [2, 19]: 50%
Population Normal (%) [2, 19]: 95%
Population Pyknosed Nuclei (%) [2, 19]: 8%
Population Tubulin-Different-Phenotype (%) [2, 19]: 14%
Total Cell Count [2, 19]: 60
Population Apoptotic (%) [2, 20]: 31%
Population Fragmented Nuclei (%) [2, 20]: 5%
Population Healthy Nuclei (%) [2, 20]: 87%
Population Hoechst High Intensity Objects (%) [2, 20]: 2%
Population Membrane Permeable-Phenotype (%) [2, 20]: 2%
Population Mitochondria Different-Phenotype (%) [2, 20]: 11%
Population Mitotic Cells (%) [2, 20]: 68%
Population Normal (%) [2, 20]: 97%
Population Pyknosed Nuclei (%) [2, 20]: 7%
Population Tubulin-Different-Phenotype (%) [2, 20]: 11%
Total Cell Count [2, 20]: 241
Population Apoptotic (%) [2, 21]: 16%
Population Fragmented Nuclei (%) [2, 21]: 4%
Population Healthy Nuclei (%) [2, 21]: 92%
Population Hoechst High Intensity Objects (%) [2, 21]: 0%
Population Membrane Permeable-Phenotype (%) [2, 21]: 1%
Population Mitochondria Different-Phenotype (%) [2, 21]: 17%
Population Mitotic Cells (%) [2, 21]: 83%
Population Normal (%) [2, 21]: 99%
Population Pyknosed Nuclei (%) [2, 21]: 2%
Population Tubulin-Different-Phenotype (%) [2, 21]: 19%
Total Cell Count [2, 21]: 147
Growth Rate [3, 5]: 0
Growth Rate ([3]; 6 h, replicate number 2, timepoint 6 hours): 0
Growth Rate [3, 22]: 0
Growth Rate [3, 8]: 1
Growth Rate [3, 23]: 0
Growth Rate [3, 9]: 1
Growth Rate [3, 24]: 0
Growth Rate [4, 5]: 0
Growth Rate [4, 6]: 1
Growth Rate [4, 7]: 0
Growth Rate [4, 22]: 1
Growth Rate [4, 8]: 0
Growth Rate [4, 23]: 1
Growth Rate [4, 9]: 0
Growth Rate [4, 24]: 1
